Screening data (PubChem)
An excerpt weighted towards active compounds, which were near 4.1% of everything screened.
Cl transport mod – modulators of human KCC2 chloride dependent transport; KCC2 cells, thallium flux FluoZin-2 fluorescence; B-score of Tl+ flux slope (higher = more flux/activation; lower = inhibition) at 10 µM; 190,000 tested, 2.2% active; AID 1456;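 active = thallium flux slope and its plate-corrected score both differing from the plate sample mean at a set confidence after two filtering rounds, in either direction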;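 note: slope of fluorescence scaled to starting intensity during 10 to 20 s after thallium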
Redox H2O2 prof – compounds producing H2O2 with reducing agent – biochemical, NIH compound library profiling, artefact control for MLSCN library redox annotation, primary screen | 200,000 tested, 0.03% active | AID 878 | DTT-dependent redox cycling H2O2, phenol red/HRP absorbance; 100% = 100 µM peroxide control, 0% = buffer | activation, % at 10 µM;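 active = activation of at least 50% relative to the plate's high and low controls in the primary single-dose screen; inactive = activation below 50%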;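 note: compound incubated with DTT at 0.8 mM final as the reducing agent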
ROMK mod – modulators of human ROMK potassium channel; AID 1918; Tet-inducible ROMK, thallium flux fluorescence; actives lie on both sides; P48048; 130,000 tested, 2% active; B-score at 10 µM;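 active = signal ratio slope over the read window, or its plate-corrected B-score, at least 3 SD from the plate mean, either direction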;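 note: B-score of the F/F0 ratio slope over 7 to 12 s after thallium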
Target sequence (P48048 whole entry, looked up): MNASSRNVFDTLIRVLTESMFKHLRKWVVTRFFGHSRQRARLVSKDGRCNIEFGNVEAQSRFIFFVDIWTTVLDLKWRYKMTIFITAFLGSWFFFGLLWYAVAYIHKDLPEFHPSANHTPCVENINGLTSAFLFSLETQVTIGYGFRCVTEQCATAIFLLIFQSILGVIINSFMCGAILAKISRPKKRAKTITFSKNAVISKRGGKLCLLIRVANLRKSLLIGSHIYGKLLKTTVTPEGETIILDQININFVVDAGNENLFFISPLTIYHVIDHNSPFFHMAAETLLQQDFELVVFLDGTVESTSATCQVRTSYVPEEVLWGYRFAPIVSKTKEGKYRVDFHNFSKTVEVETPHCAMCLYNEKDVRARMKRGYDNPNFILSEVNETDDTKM
Dynein cargo inh – blocks dynein driven cargo transport along microtubules. 3617.4 mouse cells, GR-EGFP nuclear translocation imaging; test concentration mostly 20 µM; stimulated with dexamethasone, 1 µM; hits give low values. z-score, hits read low. 220,000 tested, 0.47% active. AID 1381;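 active = plate z-score of nuclear minus cytoplasmic receptor signal below a set negative limit, without overly bright fluorescence or cell loss, cut at about -3.5 in these data, passing the limit was not always enough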;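 note: z-score of nuclear minus cytoplasmic ring GR-EGFP intensity difference per well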
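Buffer or medium: Induction medium lacking tetracycline, stripped serum | Also added: Dexamethasone agonist, 1.0 µM final, for 30 min | Timing: 48 h induction, 1 h compound, 30 min dex at 37 °C | Detection: Formaldehyde fixation, Hoechst nuclear stain, 10x automated fluorescence imaging | Measure: Nuclear versus cytoplasmic GR-EGFP signal, averaged per well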
Autophagy mod – alters autophagy in cells. MEF GFP-LC3 puncta imaging; test concentration mostly 10 µM. calls only at 10 µM (by protocol). 190,000 tested, 0.98% active;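 active = percentage of spot-positive cells more than 3 SD above its plate mean, without a fluorescence outlier flag or 80% toxicity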
Hits are given with their value.

What do the screens show for `O=C1NC(=O)N(c2ccc(Cl)cc2)C(=O)/C1=C/c1coc2ccc(O)cc2c1=O`?
Cl transport mod: -4.6; ROMK mod: -8; Dynein cargo inh: inactive

What do the screens show for `Nc1cc(Cl)c2nonc2c1[N+](=O)[O-]`?
Cl transport mod: inactive; Redox H2O2 prof: inactive; Dynein cargo inh: -4.2; Autophagy mod: inactive

What do the screens show for `O=C(c1ccccc1)C1CCCN(Cc2nc(-c3cnccn3)no2)C1` (centres undefined)?
Cl transport mod: inactive; Redox H2O2 prof: inactive; ROMK mod: inactive; Dynein cargo inh: inactive; Autophagy mod: active

Results for CCCCCSc1cc(OC)c(CCNC)cc1OC ?
Cl transport mod: inactive; Redox H2O2 prof: inactive; ROMK mod: -3.6; Dynein cargo inh: inactive; Autophagy mod: inactive

How did CCOC(=O)C1=C(NC(=S)NC(=O)c2ccccc2)c2ccccc2CC12CCCC2 do in these assays?
Cl transport mod: inactive; Redox H2O2 prof: inactive; ROMK mod: inactive; Dynein cargo inh: inactive; Autophagy mod: inactive

Results for CC(C)CN(C(=O)CN1CC=C(c2ccccc2)CC1)c1c(N)n(CC(C)C)c(=O)[nH]c1=O ?
Cl transport mod: inactive; Redox H2O2 prof: inactive; ROMK mod: inactive; Dynein cargo inh: inactive; Autophagy mod: inactive

What do the screens show for `O=c1[nH]c2ccccc2c(=O)n1-c1ccc(Cl)cc1Cl`?
Cl transport mod: inactive; Redox H2O2 prof: inactive; ROMK mod: inactive; Dynein cargo inh: inactive; Autophagy mod: inactive

How did Oc1c(Br)cc(Br)cc1Oc1ccc(Br)cc1Br do in these assays?
Cl transport mod: 6; Redox H2O2 prof: inactive; ROMK mod: inactive; Dynein cargo inh: inactive; Autophagy mod: inactive

Results for COc1cccc(OC)c1C1=NCC(=O)Nc2c1oc1ccc(Br)cc21 ?
Cl transport mod: inactive; Redox H2O2 prof: inactive; Dynein cargo inh: inactive; Autophagy mod: active

How did Cc1ccc(/C=C2\C(=O)NC(=S)N(c3ccc(F)cc3)C2=O)s1 do in these assays?
Cl transport mod: inactive; Redox H2O2 prof: inactive; ROMK mod: inactive; Dynein cargo inh: inactive; Autophagy mod: inactive

How did Cc1ccccc1-n1c(O)c(C(c2ccncc2)c2c(O)n(-c3ccccc3C)c(=O)[nH]c2=O)c(=O)[nH]c1=O do in these assays?
Cl transport mod: inactive; ROMK mod: inactive; Dynein cargo inh: inactive

What do the screens show for `Cc1nn(Cc2ccccc2)c(C)c1C(=O)OCC(=O)Nc1cccc(S(N)(=O)=O)c1`?
Cl transport mod: inactive; Redox H2O2 prof: inactive; ROMK mod: inactive; Dynein cargo inh: inactive; Autophagy mod: inactive

How did CCCCc1nc2ccccc2c(=O)n1-c1ccccc1O do in these assays?
Cl transport mod: inactive; Redox H2O2 prof: inactive; ROMK mod: inactive; Dynein cargo inh: inactive; Autophagy mod: inactive

What do the screens show for `CN1CCN(Cc2cc(C(C)(C)C)c(O)c(C(C)(C)C)c2)CC1`?
Cl transport mod: inactive; Redox H2O2 prof: inactive; ROMK mod: inactive; Dynein cargo inh: inactive; Autophagy mod: inactive

What do the screens show for `O=C(O)[C@H]1NC[C@H]2C[C@H]21`?
Cl transport mod: inactive; Redox H2O2 prof: inactive; ROMK mod: inactive; Dynein cargo inh: inactive; Autophagy mod: inactive

What do the screens show for `NC(N)=N/N=C/c1cn(-c2ccccc2)nc1-c1cccs1`?
Cl transport mod: inactive; Redox H2O2 prof: inactive; ROMK mod: inactive; Dynein cargo inh: inactive; Autophagy mod: active

What do the screens show for `CSc1ccc(C(=O)C2CCCN(CCCn3cccn3)C2)cc1` (centres undefined)?
Redox H2O2 prof: inactive; ROMK mod: inactive; Dynein cargo inh: inactive; Autophagy mod: inactive

Results for CCC(=NCCN1CCCCC1)c1c(O)n(C)c(=O)n(C)c1=O ?
Cl transport mod: inactive; Redox H2O2 prof: inactive; ROMK mod: inactive; Dynein cargo inh: inactive; Autophagy mod: active

Results for O=C1NC(=O)N(Cc2ccc(F)cc2)C(=O)/C1=C\c1ccc([N+](=O)[O-])s1 ?
Cl transport mod: inactive; ROMK mod: inactive; Dynein cargo inh: -5

What do the screens show for `CCCCCCCSc1cc(OC)c(CCNC)cc1OC`?
Cl transport mod: inactive; Redox H2O2 prof: inactive; ROMK mod: inactive; Dynein cargo inh: inactive; Autophagy mod: inactive

How did Cc1cc(=O)[nH]c(SCc2nc3ccccc3c(=O)n2-c2ccccc2C)n1 do in these assays?
Cl transport mod: inactive; Redox H2O2 prof: inactive; ROMK mod: inactive; Dynein cargo inh: inactive; Autophagy mod: active

What do the screens show for `Cc1ccc(/C=C2\C(=O)NC(=S)N(c3ccccc3F)C2=O)s1`?
Cl transport mod: inactive; Redox H2O2 prof: inactive; Dynein cargo inh: -3.7; Autophagy mod: inactive
